Measurements of several laboratories.
Each line is one published result; the experiments were not run side by side.
Read-out: enzyme activity
Action: inhibitor
CHEK2: Serine/threonine-protein kinase Chk2 (CHEK2, Homo sapiens, UniProt O96017)
CHEK2 R145W: Serine/threonine-protein kinase Chk2 (CHEK2, Homo sapiens, UniProt O96017, R145W)

Compound | target | test | setting | remaining activity
COc1cc(Nc2cnc(C#N)c(O[C@H](C)CN(C)C)n2)ncc1-c1cnn(C)c1 | CHEK2 | radiometric | 1 µM | 81%
FC(F)c1nc2ccccc2n1-c1nc(N2CCOCC2)nc(N2CCOCC2)n1 | CHEK2 |  | 10 µM | 88%
CCCOc1ccc(OC)c(F)c1C(=O)c1ccc(C(=O)N[C@@H]2CNC[C@H]2NC(=O)c2ccc3[nH]ncc3c2)cc1 | CHEK2 R145W |  | 10 µM | 21%
Cc1cnc(NC2CCOCC2)nc1-n1cnc(C(=O)NC(CN)c2cc(F)cc(Cl)c2)c1 (centres unmarked) | CHEK2 R145W | radiometric | 1 µM | 79%
Nc1nc(Nc2ccccc2)sc1C(=O)c1c(F)cccc1F | CHEK2 |  | 10 µM | 30%
CCN(CC)c1ccc(C2=NNC(=O)CC2C)cc1[N+](=O)[O-] (centres unmarked) | CHEK2 |  | 10 µM | 101%
O=C(Nc1cnn(-c2csc(C(=O)NC3COC3)c2)c1)Nc1ccccc1Cl | CHEK2 |  | 5 µM | 97.8%
Cc1ccc(C(=O)Nc2ccc(CN3CCN(C)CC3)c(C(F)(F)F)c2)cc1C#Cc1cnc2cccnn12 | CHEK2 |  | 23.5 nM | 98%
Cc1ccc(NC(=O)c2ccc(C)c(C(F)(F)F)c2)cc1C#Cc1nn(C2CCC(O)CC2)c2ncnc(N)c12 (centres unmarked) | Serine/threonine-protein kinase Chk2 (CHEK2, Homo sapiens, UniProt O96017, I157T) |  | 10 µM | 103%
Oc1cccc(-c2nc(N3CCOCC3)c3oc4ncccc4c3n2)c1 | CHEK2 |  | 10 µM | 85%
CC(C)(C)c1nc2c(s1)c1nc(N)ncc1c1ccc(NS(=O)(=O)c3c(F)cccc3F)c(F)c12 | CHEK2 | radiometric | 1 µM | 72%
